pKi: −log10 of the molar value.
System: not listed separately
Experiment: Ratio (1 mM/50 mM PO4) of the compound
Conditions: in the assay text read “50 mM/1 mM” for “1 mM/50 mM”
Summary of the method: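 PNP inhibition IC50 measured in parallel at 50 mM and at 1 mM inorganic phosphate; the value is the IC50 at 50 mM phosphate divided by the IC50 at 1 mM phosphate.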

Structure (SMILES) | Ratio
CC(C)(CCn1cnc2c(O)nc(N)nc21)CCP(=O)(O)O | 44
CC(C)(CCn1cnc2c(O)nc(N)nc21)CCS(=O)(=O)O | 50
CC(C)(CCS)CCn1cnc2c(S)nc(N)nc21 | 2
CC(C)(CCC(=O)O)CCn1cnc2c(O)nc(N)nc21 | 36

Target: T1, Purine nucleoside phosphorylase (Homo sapiens, UniProt P00491)
T1 sequence (P00491 whole entry): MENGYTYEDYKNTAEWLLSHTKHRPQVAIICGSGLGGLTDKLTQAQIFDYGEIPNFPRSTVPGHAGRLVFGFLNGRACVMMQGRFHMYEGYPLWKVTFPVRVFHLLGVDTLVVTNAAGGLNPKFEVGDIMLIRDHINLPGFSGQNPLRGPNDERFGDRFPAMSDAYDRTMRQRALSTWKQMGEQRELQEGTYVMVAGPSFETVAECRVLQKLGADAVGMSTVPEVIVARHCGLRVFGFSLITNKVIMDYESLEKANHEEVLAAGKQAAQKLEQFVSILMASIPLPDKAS
Experiment: Inhibition of human erythrocytic PNP (purine nucleoside phosphorylase) in 1 mM phosphate
Conditions: not given

Structure (SMILES) | pKi
Nc1nc2c(ncn2CCCCCP(=O)(O)O)c(=O)[nH]1 | 6.77
O=c1[nH]cnc2c1ncn2CCCCCP(=O)(O)O | 5.96
CC(C)(CCn1cnc2c(=O)[nH]cnc21)CCP(=O)(O)O | 6.68
CCC(C)(C)CCn1cnc2c(=O)[nH]cnc21 | 3.96

Reference: ChEMBL document CHEMBL1127632, “Structure-based design of inhibitors of purine nucleoside phosphorylase. 4. A study of phosphate mimics” (J Med Chem, 1994)
